Assay results from PMC12423902 (ACS Omega, 2025).
Like-named read-outs stand apart in the source and are kept apart here.

What was measured:
FASN [1] = molecular target: T1, FASN (Gallus gallus, UniProt P12276); experiment: FASN overall reaction inhibition; assay type: biochemical, chicken
Method in brief: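 Overall reaction of purified chicken liver FASN at 37 °C, read as initial rate of NADPH absorbance loss at 340 nm. The test compound was added before the last substrate, which started the reaction; DMSO was below 0.5% (v/v). Relative activity was Ai/A0 × 100%. IC50 came from a plot of relative activity versus concentration. Single-point data at 10.0 μM are mean ± SD, n = 3 independent experiments.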

FASN [2] = molecular target: T1, FASN; conditions: read-out: IC50, FASN inhibition; literature value; ref number not given; cited from earlier work
[3] = ref number not given, cited from earlier work
[4] = test system: FASN expression in MDA-MB-231 and MCF-7 cells; experiment: Western blot analysis of FASN expression in breast cancer cells; assay type: cell-based, human; conditions: 60–90 μM, 24 h, both cell lines
Method in brief: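 Cells in DMEM/10% FBS were treated 24 h with test compound, washed with PBS, lysed in RIPA and sonicated. Protein was measured by BCA, and 20 μg per lane was run on 8% SDS-PAGE and transferred to PVDF. Membranes were blocked in 5% milk, probed overnight at 4 °C with rabbit monoclonal anti-FASN and anti-β-actin, then an HRP anti-rabbit secondary. Detection was by ECL, with densitometry normalized to β-actin; mean ± SD, n = 3.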

FASN KR domain = FASN KR domain (Gallus gallus, UniProt P12276); experiment: time-dependent inhibition of the KR domain; assay type: biochemical, chicken
Chain of FASN KR domain (P12276 2-2512 limits assumed): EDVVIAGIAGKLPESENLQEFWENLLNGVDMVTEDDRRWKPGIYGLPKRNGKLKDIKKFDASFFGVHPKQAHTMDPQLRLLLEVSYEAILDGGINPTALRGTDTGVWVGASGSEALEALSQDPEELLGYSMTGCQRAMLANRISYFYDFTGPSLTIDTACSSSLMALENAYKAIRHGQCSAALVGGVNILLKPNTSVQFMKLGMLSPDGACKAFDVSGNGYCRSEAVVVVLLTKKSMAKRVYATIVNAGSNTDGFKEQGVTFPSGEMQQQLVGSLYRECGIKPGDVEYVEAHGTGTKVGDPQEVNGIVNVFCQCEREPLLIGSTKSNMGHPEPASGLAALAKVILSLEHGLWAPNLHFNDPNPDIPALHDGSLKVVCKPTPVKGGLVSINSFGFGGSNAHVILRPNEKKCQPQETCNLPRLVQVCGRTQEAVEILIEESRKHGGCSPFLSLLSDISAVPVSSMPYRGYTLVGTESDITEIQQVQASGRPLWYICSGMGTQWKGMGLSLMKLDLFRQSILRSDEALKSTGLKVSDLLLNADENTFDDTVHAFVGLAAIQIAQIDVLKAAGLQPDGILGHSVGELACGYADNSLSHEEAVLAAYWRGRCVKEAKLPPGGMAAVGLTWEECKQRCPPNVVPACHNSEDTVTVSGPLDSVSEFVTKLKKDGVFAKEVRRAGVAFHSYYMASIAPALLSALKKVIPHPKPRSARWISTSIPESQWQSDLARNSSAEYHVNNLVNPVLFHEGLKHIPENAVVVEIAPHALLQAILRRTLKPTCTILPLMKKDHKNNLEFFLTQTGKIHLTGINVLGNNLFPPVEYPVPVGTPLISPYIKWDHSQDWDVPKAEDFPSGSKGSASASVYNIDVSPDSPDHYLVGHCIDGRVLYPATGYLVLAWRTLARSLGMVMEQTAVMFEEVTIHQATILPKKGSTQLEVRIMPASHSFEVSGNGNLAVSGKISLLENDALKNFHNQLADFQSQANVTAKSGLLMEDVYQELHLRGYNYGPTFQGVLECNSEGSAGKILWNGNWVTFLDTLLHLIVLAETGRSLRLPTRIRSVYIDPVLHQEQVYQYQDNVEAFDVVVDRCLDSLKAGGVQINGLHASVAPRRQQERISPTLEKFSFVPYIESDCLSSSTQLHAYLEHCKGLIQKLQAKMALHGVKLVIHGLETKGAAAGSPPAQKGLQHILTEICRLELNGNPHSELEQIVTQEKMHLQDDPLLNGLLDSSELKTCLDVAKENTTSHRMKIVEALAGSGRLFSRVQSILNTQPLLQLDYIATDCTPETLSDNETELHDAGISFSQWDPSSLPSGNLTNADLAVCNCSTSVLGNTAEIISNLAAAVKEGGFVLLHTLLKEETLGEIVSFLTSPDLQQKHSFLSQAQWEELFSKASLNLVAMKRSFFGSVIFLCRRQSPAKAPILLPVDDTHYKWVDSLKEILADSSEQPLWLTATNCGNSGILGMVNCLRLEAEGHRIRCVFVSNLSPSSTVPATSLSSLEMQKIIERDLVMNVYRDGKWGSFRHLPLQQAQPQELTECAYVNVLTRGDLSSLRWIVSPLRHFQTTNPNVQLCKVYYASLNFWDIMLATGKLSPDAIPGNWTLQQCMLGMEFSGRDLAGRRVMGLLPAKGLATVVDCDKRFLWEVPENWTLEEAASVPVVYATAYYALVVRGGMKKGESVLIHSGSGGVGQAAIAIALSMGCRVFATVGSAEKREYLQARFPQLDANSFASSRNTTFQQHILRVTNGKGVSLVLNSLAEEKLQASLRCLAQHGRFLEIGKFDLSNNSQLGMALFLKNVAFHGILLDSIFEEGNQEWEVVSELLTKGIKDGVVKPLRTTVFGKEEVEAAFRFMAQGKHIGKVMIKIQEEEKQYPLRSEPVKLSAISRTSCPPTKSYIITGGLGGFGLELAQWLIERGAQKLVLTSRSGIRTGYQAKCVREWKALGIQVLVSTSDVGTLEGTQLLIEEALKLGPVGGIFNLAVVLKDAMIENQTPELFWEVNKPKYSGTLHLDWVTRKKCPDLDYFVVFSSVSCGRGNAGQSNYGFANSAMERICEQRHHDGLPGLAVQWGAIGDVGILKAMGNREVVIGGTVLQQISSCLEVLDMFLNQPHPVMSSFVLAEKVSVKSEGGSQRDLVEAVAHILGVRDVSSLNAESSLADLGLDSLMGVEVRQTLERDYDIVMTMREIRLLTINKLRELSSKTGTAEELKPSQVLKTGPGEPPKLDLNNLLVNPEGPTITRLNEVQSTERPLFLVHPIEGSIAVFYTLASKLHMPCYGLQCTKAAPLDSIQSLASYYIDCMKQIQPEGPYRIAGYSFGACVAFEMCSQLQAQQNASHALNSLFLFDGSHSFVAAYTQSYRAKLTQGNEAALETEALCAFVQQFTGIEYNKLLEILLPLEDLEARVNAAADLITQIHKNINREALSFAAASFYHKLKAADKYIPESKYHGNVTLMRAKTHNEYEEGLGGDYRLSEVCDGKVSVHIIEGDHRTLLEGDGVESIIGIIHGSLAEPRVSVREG

FASN [5] = molecular target: T1, FASN; experiment: time-dependent; assay type: biochemical, chicken
Method in brief: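 FASN was incubated at 25 °C with various test compound concentrations. Aliquots taken at set intervals were assayed for residual overall activity. kobs came from ln(At/A0) = −kobs·t. For substrate protection, Ac-CoA, Mal-CoA or NADPH (10 μM each) was present during inactivation, compared with no substrate. In a separate series, FASN (0.60 μM) was preincubated with 6.6 μM test compound plus rising Ac-CoA, and 1/kobs was plotted against Ac-CoA.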

[6] = test system: intracellular TG content in breast cancer cells (MDA-MB-231, MCF-7); experiment: triglyceride; assay type: cell-based, human; conditions: 24 h, p < 0.001
FASN [7] = molecular target: T1, FASN; experiment: enzyme kinetics study; assay type: biochemical, chicken; conditions: for Ki: Inhibition constant K is
Method in brief: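 Purified chicken FASN, overall reaction at 340 nm (NADPH). One substrate was varied with the others fixed. Ac-CoA varied with Mal-CoA 10 μM and NADPH 35 μM, test compound 0–5.86 μM. Mal-CoA varied with Ac-CoA 3 μM and NADPH 35 μM, test compound 0–6.88 μM. NADPH varied with Ac-CoA 3 μM and Mal-CoA 10 μM, test compound 0–9.12 μM. Lineweaver–Burk plots; Kis/Kii from secondary plots; points are means of 2–5 experiments.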

MCF-7 = experiment: cell viability assay; assay type: cell-based; conditions: Homo sapiens, MCF7, 24 h, read-out: IC50, cell viability
Method in brief: (§1)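 Cells were grown in DMEM with 10% FBS at 37 °C and 5% CO2. They were seeded at 1 × 10^6 cells/mL and allowed to attach overnight before treatment. Medium was then replaced with drug-free medium containing CCK-8 reagent, incubated 1 h at 37 °C, and read at 450 nm. Six replicates were run on three separate occasions.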

[8] = molecular target: FASN ER domain (enoyl reduction) (Gallus gallus, UniProt P12276); experiment: enoyl reduction partial reaction of FASN; assay type: biochemical, chicken; conditions: 10.0 μM phloretin
Method in brief: (§2)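 Chicken liver FASN was purified by two-step ammonium sulfate precipitation, DEAE-cellulose and Blue-Sepharose chromatography, and stored at −70 °C. Partial reactions (β-ketoacyl reduction, enoyl reduction, AcAc-CoA reduction) were run at 37 °C after 10 min equilibration. The test compound was at 10.0 μM, with DMSO below 0.5% (v/v). Initial velocity came from the NADPH decrease at 340 nm. Relative activity was Ai/A0 × 100%, given as mean ± SD of three independent experiments.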

MDA-MB-231 = experiment: cell viability assay; assay type: cell-based; conditions: Homo sapiens, MDA-MB-231, 24 h, read-out: IC50, cell viability
Method in brief: as §1

[9] = molecular target: FASN (MAT, KR, DH, ER domains and ACP; AcAc-CoA reaction) (Gallus gallus, UniProt P12276); experiment: AcAc-CoA reduction reaction of FASN; assay type: biochemical, chicken; conditions: 10.0 μM phloretin
Chain of FASN (MAT, KR, DH, ER domains and ACP; AcAc-CoA reaction) (P12276 2-2512 limits assumed): as above
Method in brief: as §2

[10] = molecular target: intracellular FASN in breast cancer cells (MDA-MB-231, MCF-7) (Homo sapiens, UniProt P49327); experiment: intracellular FASN activity assay; assay type: cell-based
Chain of intracellular FASN in breast cancer cells (MDA-MB-231, MCF-7) (P49327 whole entry): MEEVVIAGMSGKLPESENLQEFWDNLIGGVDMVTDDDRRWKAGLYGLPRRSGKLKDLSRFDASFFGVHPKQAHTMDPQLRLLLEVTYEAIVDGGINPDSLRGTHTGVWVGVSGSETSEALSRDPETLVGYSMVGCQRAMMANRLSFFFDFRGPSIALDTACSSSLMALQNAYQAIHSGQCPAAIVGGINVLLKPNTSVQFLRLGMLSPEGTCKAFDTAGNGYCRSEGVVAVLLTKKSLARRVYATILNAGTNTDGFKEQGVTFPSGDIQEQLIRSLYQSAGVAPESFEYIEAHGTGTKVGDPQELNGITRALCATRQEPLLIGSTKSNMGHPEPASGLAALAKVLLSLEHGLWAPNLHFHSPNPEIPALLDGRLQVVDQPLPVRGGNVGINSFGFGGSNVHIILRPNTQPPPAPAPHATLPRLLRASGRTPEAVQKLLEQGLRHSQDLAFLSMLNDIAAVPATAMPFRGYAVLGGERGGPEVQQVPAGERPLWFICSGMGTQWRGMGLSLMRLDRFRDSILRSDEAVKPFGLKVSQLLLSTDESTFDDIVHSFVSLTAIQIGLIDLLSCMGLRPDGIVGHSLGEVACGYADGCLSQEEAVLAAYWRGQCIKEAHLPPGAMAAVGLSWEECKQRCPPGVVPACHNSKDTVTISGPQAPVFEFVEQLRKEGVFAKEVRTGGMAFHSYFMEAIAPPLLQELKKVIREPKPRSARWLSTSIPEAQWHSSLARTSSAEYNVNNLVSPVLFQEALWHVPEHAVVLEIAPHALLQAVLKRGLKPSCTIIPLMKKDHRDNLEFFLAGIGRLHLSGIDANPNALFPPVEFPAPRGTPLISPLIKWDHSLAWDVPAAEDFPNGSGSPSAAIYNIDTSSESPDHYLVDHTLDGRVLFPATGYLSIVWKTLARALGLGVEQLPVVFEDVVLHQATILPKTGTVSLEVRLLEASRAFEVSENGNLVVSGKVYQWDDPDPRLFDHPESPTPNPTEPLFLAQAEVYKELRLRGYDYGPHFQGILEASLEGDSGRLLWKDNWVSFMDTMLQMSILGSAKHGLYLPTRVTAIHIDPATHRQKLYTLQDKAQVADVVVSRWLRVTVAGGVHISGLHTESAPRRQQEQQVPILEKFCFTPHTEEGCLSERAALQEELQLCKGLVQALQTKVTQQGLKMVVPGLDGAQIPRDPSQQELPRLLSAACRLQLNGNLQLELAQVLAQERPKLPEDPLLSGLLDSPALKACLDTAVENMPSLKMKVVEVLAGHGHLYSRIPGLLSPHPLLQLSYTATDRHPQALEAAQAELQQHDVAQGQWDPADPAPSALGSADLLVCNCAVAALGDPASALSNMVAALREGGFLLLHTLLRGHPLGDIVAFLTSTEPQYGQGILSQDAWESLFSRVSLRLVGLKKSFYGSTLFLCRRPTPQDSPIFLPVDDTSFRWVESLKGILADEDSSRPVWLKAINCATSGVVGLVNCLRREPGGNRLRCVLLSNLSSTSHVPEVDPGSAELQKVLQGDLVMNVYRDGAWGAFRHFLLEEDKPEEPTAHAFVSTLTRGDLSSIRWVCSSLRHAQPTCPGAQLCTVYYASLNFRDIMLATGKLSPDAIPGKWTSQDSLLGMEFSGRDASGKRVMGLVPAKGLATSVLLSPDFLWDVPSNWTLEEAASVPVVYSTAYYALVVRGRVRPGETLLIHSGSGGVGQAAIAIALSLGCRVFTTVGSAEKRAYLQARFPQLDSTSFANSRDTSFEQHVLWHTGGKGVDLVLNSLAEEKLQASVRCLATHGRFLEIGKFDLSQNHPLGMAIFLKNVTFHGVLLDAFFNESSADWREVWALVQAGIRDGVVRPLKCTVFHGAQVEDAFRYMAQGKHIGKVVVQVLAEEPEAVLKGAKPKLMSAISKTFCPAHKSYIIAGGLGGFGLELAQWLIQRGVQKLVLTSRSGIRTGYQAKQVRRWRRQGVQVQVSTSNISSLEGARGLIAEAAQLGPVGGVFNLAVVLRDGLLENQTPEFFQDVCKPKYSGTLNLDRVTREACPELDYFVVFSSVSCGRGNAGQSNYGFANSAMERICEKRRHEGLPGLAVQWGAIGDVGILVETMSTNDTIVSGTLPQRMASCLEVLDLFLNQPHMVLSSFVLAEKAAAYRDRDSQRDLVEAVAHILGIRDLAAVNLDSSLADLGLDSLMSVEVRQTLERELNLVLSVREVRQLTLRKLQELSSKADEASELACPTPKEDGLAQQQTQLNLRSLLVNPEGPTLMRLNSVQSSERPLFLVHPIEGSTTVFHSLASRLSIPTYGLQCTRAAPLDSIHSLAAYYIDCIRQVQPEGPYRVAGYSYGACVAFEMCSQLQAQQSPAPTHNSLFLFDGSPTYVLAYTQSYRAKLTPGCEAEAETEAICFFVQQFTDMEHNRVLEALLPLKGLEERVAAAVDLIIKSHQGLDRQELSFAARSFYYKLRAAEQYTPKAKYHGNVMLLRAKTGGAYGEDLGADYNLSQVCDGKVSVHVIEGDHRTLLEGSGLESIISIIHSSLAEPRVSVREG
Method in brief: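 After 24 h exposure, cells were trypsinized, washed three times and resuspended in cold PBS. They were sonicated at 4 °C and spun at 12,000 g for 15 min at 4 °C. Supernatant was assayed in 25 mM K-phosphate (pH 7.0) with 0.25 mM EDTA, 0.25 mM DTT, 30 μM Ac-CoA and 350 μM NADPH. Background A340 was read for 60 s, then Mal-CoA was added and FAS-dependent NADPH oxidation read for 60 s more. Mean ± SD, n = 3; ANOVA with Tukey.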

[11] = molecular target: FASN KR domain (β-ketoacyl reduction) (Gallus gallus, UniProt P12276); experiment: β-ketoacyl reduction partial reaction of FASN; assay type: biochemical, chicken; conditions: 10.0 μM phloretin
Chain of FASN KR domain (β-ketoacyl reduction) (P12276 2-2512 limits assumed): as the sequence (P12276 2-2512 limits assumed) above
Method in brief: as §2

T1 sequence (P12276 2-2512 limits assumed): as above

O=C(O[C@@H]1Cc2c(O)cc(O)cc2O[C@@H]1c1cc(O)c(O)c(O)c1)c1cc(O)c(O)c(O)c1 [EGCG, epigallocatechin gallate, reference compound]
IC50 (FASN [1]; read-out: IC50, FASN overall reaction activity, chicken liver FASN, 37 °C): 50.5 ± 0.75 µM
IC50 (FASN [2]): 52 µM

C/C=C/C/C=C/CCC(=O)[C@H]1O[C@H]1C(N)=O [cerulenin]
IC50 (FASN [2]): 89 µM

O=C(CCc1ccc(O)cc1)c1c(O)cc(O)cc1O [phloretin, β-(4-hydroxyphenyl)-2,4,6-trihydroxypropiophenone]
time of Cmax postdose ([3]; Sprague–Dawley rats, single 100 mg/kg dose): 15 min
Cmax ([3]; oral doses of 200 and 300 mg/kg): < 10 µM
oral bioavailability ([3]; rats, oral and intravenous routes): 8.676%
IC50 (FASN [1]): 4.9 ± 0.66 µM
inhibition at 10 µM (FASN [1]; read-out: inhibition of overall FASN activity): 81%
FASN protein content [4]: significantly decreased
time-dependent inhibition of KR domain (FASN KR domain): no time-dependent inhibition was observed
decrease of k obs by preincubation with Mal-CoA or NADPH (FASN [5]; Mal-CoA (10 μM) or NADPH (10 μM) vs no substrate): 5–10%
k obs, FASN inactivation without any substrate (FASN [5]; control, same conditions without substrate): 0.070 min^–1
k obs, overall reaction activity of FASN (FASN [5]; phloretin 2 mg/mL, incubated at 25 °C): 0.0264 min^–1
k obs, FASN inactivation with Ac-CoA (FASN [5]; with Ac-CoA (10 μM)): 0.025 min^–1
k obs, FASN inactivation with Mal-CoA (FASN [5]; with Mal-CoA (10 μM)): 0.067 min^–1
k obs, FASN inactivation with NADPH (FASN [5]; with NADPH (10 μM)): 0.064 min^–1
cellular TG levels [6]: marked concentration-dependent reduction
Ki (FASN [7]; substrate Ac-CoA): 3.46 µM
Ki (FASN [7]; substrate Mal-CoA): 5.69 µM
Inhibitory manner (FASN [7]; substrate Ac-CoA varied, Mal-CoA 10 μM, NADPH 35 μM): Competitive
Inhibitory manner (FASN [7]; substrate Mal-CoA varied, Ac-CoA 3 μM, NADPH 35 μM): Mixed competitive and noncompetitive
Inhibition constant K ii (FASN [7]; substrate Mal-CoA, enzyme–substrate complex): 9.41 µM
Inhibition constant K ii (FASN [7]; substrate NADPH): 1.80 µM
Inhibitory manner (FASN [7]; substrate NADPH varied, Ac-CoA 3 μM, Mal-CoA 10 μM): Uncompetitive
IC50 (MCF-7): 101 µM
enoyl reduction activity suppressed [8]: 4.8%
IC50 (MDA-MB-231): 81.4 µM
AcAc-CoA reaction activity remained [9]: 91.2%
lowest concentration with significant inhibition of intracellular FASN activity ([10]; p < 0.01, 24 h, breast cancer cells): 30 µM
inhibition at 90 µM ([10]; read-out: maximal inhibition of intracellular FASN enzymatic activity): > 50%
β-ketoacyl reduction activity suppressed [11]: 3.5%
